Data reported in PMC4894821 (ACS chemical biology, 2015).

Key:
[1] = molecular target: T1, OGG1 (Homo sapiens, UniProt O15527); experiment: OGG1 AP lyase activity on AP site-containing substrate; format: biochemical; settings: 10 μM compound, compared with no inhibitor control
Outline: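 AP-site substrate made by treating U-containing duplex with Udg, 37 °C, 2 h. OGG1 (62.5 nM stock) mixed with 10 μM compound or buffer, then substrate (50 nM stock) added. Incubated 30 min at 37 °C, quenched with formamide, resolved on 15% polyacrylamide/8 M urea gel. Percent cleavage vs no-inhibitor control; three independent experiments.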

[2] = molecular target: T1, OGG1; experiment: Gel-based OGG1 cleavage assay; format: biochemical; settings: eight concentrations up to 25 μM
[3] = molecular target: Human NEIL1 (Homo sapiens, UniProt Q96FI4); experiment: Fluorescence-based NEIL1 activity assay; format: biochemical; settings: read-out: NEIL1 % activity with 50 μM inhibitor
[4] = molecular target: T2, Human NTH1 (Homo sapiens, UniProt P78549); experiment: Fluorescence-based NTH1 activity assay; format: biochemical; settings: read-out: NTH1 % activity with 50 μM inhibitor
T2 sequence (P78549 23-304): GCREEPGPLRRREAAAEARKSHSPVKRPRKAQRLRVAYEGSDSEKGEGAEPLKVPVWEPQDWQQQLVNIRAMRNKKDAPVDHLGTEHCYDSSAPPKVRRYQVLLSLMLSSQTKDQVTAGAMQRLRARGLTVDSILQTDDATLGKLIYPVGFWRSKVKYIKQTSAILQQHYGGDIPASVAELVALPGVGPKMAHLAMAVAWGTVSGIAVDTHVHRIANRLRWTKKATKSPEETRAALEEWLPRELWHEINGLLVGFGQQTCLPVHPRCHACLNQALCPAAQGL

[5] = molecular target: T1, OGG1; experiment: Sodium cyanoborohydride trapping assay; format: biochemical; settings: 10 μM inhibitor, 1 mM NaBH3CN
[6] = molecular target: T1, OGG1; experiment: Gel shift assay; format: binding; settings: 50 μM inhibitor or ATA, 4 °C
Outline: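 EMSA on ice with precooled reagents. OGG1 (125 nM stock) pre-incubated 5–10 min with 50 μM inhibitor, ATA or buffer. Added 8-oxo-Gua, AP-site or U-containing fluorescent duplex (50 nM stock), held 5 min. Quenched with cold 30% glycerol; run on 8% native gel with 30% glycerol, 4 °C, 1 h, 75 V. Percent bound vs no-inhibitor control; three independent experiments.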

[7] = test system: AP-containing substrate; experiment: Protection of AP-containing substrate against NaOH-mediated strand cleavage

T1 sequence (O15527 whole entry): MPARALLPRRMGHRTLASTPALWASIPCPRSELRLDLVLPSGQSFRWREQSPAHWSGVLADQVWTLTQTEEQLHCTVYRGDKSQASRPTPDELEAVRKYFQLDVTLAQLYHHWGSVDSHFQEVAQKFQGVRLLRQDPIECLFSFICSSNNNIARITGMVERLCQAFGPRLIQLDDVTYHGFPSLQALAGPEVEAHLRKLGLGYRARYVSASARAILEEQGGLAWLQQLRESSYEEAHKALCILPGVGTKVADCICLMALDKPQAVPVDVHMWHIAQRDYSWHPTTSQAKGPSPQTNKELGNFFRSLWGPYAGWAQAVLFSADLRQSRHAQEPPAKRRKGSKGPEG
Sequence of Human NEIL1 (Q96FI4 whole entry): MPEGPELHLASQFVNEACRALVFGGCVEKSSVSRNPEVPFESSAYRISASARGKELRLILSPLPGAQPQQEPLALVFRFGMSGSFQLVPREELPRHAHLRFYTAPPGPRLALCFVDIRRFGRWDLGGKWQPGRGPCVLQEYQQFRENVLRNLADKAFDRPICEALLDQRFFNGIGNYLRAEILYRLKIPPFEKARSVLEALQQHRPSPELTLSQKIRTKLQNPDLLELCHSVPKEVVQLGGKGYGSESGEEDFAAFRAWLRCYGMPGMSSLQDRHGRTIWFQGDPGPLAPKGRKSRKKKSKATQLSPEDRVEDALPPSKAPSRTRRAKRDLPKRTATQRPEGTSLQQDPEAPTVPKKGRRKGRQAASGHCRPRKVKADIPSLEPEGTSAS

**Q.** Which “OGG1-induced cleavage of an AP site (lyase activity)” value [1] does the source give for `NNC(=O)c1ccncc1` [Isoniazid (INH), isoniazid] here?
**A.** no effect

**Q.** And the “inhibition of OGG1 (gel-based strand cleavage)” value [2]?
**A.** no inhibition

**Q.** And the activity at 50 µM [3]?
**A.** 80.6%

**Q.** And the activity at 50 µM [4]?
**A.** 98%

**Q.** What about the “trapping of OGG1 on 8-oxo-Gua- and AP site-containing substrates (Schiff base formation)” value [5] of the same compound?
**A.** no effect

**Q.** How did the “OGG1 binding to 8-oxo-Gua substrate” value [6] turn out when `O=C(O)C1=CC(=C(c2ccc(O)c(C(=O)O)c2)c2ccc(O)c(C(=O)O)c2)C=CC1=O` [aurintricarboxylic acid (ATA), aurintricarboxylic acid] was run?
**A.** abrogated

**Q.** `NNc1nncc2ccccc12` [hydralazine] was tested. Which “protection against NaOH-mediated (alkaline-induced) strand cleavage” value [7] did it give?
**A.** 63%

**Q.** With `Cc1cc(C(=O)NNCc2ccccc2)no1` [isocarboxazid (ICD), isocarboxazid] as the compound, how does the “OGG1-induced cleavage of an AP site (lyase activity)” value [1] read?
**A.** no effect
